Calls of active or inactive are those of the source. The rule behind the calls is not given here.
Experiments:
Brain [1] = assay: Tmax in rat brain assessed as 9H-fluoren-9-ol at 116 mg/kg, ip; format: ADME, organism-based; set-up: dose 116 mg/kg, route intraperitoneal; settings: in vivo
In short: (§1)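 Rats received the parent compound at 116 mg/kg ip in 0.5% methylcellulose/0.2% Tween 80. The metabolite was measured in plasma and brain over time. Cmax is given in ng/g, Tmax in h, and AUC0-t in ng h/g. Values are mean ± SEM, n = 3.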

Plasma [2] = assay: Tmax in rat plasma assessed as 9H-fluoren-9-ol at 116 mg/kg, ip; format: ADME, organism-based; set-up: dose 116 mg/kg, route intraperitoneal; settings: in vivo; in short: as §1
[3] = target: Sodium-dependent dopamine transporter (Rattus norvegicus, UniProt P23977); assay: Displacement of 3H-WIN-35428 from DAT in rat striata after 120 mins
Rattus norvegicus [4] = assay: Wake promoting activity in rat assessed as total time awake at 100 mg/kg, ip over a period of 3 hrs after dosing; format: functional; settings: route intraperitoneal
Brain [5] = assay: AUC (0 to t) in rat brain assessed as 9H-fluoren-9-ol at 116 mg/kg, ip; format: ADME, organism-based; set-up: dose 116 mg/kg, route intraperitoneal; settings: in vivo; in short: as §1
Brain [6] = assay: Cmax in rat brain assessed as 9H-fluoren-9-ol at 116 mg/kg, ip; format: ADME, organism-based; set-up: dose 116 mg/kg, route intraperitoneal; settings: in vivo; in short: as §1
Plasma [7] = assay: AUC (0 to t) in rat plasma assessed as 9H-fluoren-9-ol at 116 mg/kg, ip; format: ADME, organism-based; set-up: dose 116 mg/kg, route intraperitoneal; settings: in vivo; in short: as §1
Plasma [8] = assay: Cmax in rat plasma assessed as 9H-fluoren-9-ol at 116 mg/kg, ip; format: ADME, organism-based; set-up: dose 116 mg/kg, route intraperitoneal; settings: in vivo; in short: as §1
Plasma [9] = assay: Cmax in rat plasma assessed as 9H-fluoren-9-one at 116 mg/kg, ip; format: ADME, organism-based; set-up: dose 116 mg/kg, route intraperitoneal; settings: in vivo; in short: as §1
Brain [10] = assay: Tmax in rat brain assessed as 9H-fluoren-9-one at 116 mg/kg, ip; format: ADME, organism-based; set-up: dose 116 mg/kg, route intraperitoneal; settings: in vivo; in short: as §1
Brain [11] = assay: AUC (0 to t) in rat brain assessed as 9H-fluoren-9-one at 116 mg/kg, ip; format: ADME, organism-based; set-up: dose 116 mg/kg, route intraperitoneal; settings: in vivo; in short: as §1
Plasma [12] = assay: Tmax in rat plasma assessed as 9H-fluoren-9-one at 116 mg/kg, ip; format: ADME, organism-based; set-up: dose 116 mg/kg, route intraperitoneal; settings: in vivo; in short: as §1
Brain [13] = assay: Cmax in rat brain assessed as 9H-fluoren-9-one at 116 mg/kg, ip; format: ADME, organism-based; set-up: dose 116 mg/kg, route intraperitoneal; settings: in vivo; in short: as §1
Plasma [14] = assay: AUC (0 to t) in rat plasma assessed as 9H-fluoren-9-one at 116 mg/kg, ip; format: ADME, organism-based; set-up: dose 116 mg/kg, route intraperitoneal; settings: in vivo; in short: as §1
Cytochrome P450 2C19 = Cytochrome P450 2C19 (Homo sapiens, UniProt P33261); assay: Inhibition of CYP2C19; format: ADME
Canis familiaris = organism: Canis familiaris; assay: Wake promoting activity in dog; format: functional, organism-based; settings: Canis lupus familiaris
CYP2C19 = CYP2C19 (Homo sapiens, UniProt P33261); assay: Inhibition of CYP2C19 at 10 uM; format: ADME
Rattus norvegicus [15] = assay: Wake promoting activity in rat assessed as total time awake at 30 mg/kg, ip over a period of 3 hrs after dosing; format: functional; settings: route intraperitoneal
[16] = Cmax in rat brain at 116 mg/kg, ip; format: ADME, organism-based; set-up: dose 116 mg/kg, route intraperitoneal
[17] = Cmax in rat plasma at 116 mg/kg, ip; format: ADME, organism-based; set-up: dose 116 mg/kg, route intraperitoneal
Brain [18] = assay: AUC (0 to t) in rat brain at 116 mg/kg, ip; format: ADME, organism-based; set-up: dose 116 mg/kg, route intraperitoneal; settings: in vivo
[19] = Tmax in rat plasma at 116 mg/kg, ip; format: ADME, organism-based; set-up: dose 116 mg/kg, route intraperitoneal
[20] = Tmax in rat brain at 116 mg/kg, ip; format: ADME, organism-based; set-up: dose 116 mg/kg, route intraperitoneal
Plasma [21] = assay: AUC (0 to t) in rat plasma at 116 mg/kg, ip; format: ADME, organism-based; set-up: dose 116 mg/kg, route intraperitoneal; settings: in vivo
Cytochrome P450 3A4 = Cytochrome P450 3A4 (Homo sapiens, UniProt P08684); assay: Inhibition of CYP3A4; format: ADME
Plasma [22] = assay: Plasma concentration in human at efficacious dose; format: ADME, cell-free
Cytochrome P450 2D6 = Cytochrome P450 2D6 (Homo sapiens, UniProt P10635); assay: Inhibition of CYP2D6; format: ADME
Chain of Cytochrome P450 2D6 (P10635 whole entry): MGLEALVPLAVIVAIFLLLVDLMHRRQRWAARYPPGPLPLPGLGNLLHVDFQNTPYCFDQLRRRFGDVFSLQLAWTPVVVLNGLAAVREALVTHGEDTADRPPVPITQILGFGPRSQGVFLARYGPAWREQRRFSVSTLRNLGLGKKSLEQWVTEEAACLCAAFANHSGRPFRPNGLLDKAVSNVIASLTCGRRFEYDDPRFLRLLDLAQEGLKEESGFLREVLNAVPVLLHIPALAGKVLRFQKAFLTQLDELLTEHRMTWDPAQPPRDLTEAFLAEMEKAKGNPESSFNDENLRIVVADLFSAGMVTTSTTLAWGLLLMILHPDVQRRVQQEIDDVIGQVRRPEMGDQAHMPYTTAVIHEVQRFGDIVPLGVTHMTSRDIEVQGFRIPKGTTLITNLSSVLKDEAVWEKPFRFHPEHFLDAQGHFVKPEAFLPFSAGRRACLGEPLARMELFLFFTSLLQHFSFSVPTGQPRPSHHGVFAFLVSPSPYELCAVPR

Chain of Sodium-dependent dopamine transporter (P23977 whole entry): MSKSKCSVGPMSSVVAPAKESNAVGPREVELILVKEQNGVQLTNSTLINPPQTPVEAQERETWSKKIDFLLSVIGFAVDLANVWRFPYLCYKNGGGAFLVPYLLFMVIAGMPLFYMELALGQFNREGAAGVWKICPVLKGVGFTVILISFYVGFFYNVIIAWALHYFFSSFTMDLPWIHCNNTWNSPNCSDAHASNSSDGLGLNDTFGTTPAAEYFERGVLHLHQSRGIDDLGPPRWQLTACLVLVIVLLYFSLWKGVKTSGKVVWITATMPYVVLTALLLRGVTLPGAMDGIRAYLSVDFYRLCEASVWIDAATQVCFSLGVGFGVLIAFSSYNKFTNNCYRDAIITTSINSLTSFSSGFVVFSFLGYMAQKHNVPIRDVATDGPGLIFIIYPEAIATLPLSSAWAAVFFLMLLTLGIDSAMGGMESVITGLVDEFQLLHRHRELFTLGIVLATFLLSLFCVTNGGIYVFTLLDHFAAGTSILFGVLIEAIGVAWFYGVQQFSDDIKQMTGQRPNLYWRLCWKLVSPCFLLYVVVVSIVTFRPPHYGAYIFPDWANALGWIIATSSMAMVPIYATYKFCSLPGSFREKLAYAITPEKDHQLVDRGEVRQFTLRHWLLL
Chain of Cytochrome P450 2C19 (P33261 whole entry): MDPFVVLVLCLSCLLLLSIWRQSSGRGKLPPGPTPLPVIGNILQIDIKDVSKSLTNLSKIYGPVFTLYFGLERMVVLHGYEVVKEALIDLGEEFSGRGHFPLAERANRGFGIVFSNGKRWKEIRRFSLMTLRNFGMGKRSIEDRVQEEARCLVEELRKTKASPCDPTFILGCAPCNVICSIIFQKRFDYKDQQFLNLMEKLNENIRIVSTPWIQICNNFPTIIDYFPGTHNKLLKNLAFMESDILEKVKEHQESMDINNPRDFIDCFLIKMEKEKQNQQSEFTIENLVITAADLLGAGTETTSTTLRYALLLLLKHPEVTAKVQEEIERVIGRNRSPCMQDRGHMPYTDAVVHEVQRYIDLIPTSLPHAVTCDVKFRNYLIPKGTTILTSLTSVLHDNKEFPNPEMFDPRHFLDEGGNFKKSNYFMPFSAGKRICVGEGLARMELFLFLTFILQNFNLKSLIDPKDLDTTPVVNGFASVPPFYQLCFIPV
Chain of CYP2C19 (P33261 whole entry): as above
Chain of Cytochrome P450 3A4 (P08684 whole entry): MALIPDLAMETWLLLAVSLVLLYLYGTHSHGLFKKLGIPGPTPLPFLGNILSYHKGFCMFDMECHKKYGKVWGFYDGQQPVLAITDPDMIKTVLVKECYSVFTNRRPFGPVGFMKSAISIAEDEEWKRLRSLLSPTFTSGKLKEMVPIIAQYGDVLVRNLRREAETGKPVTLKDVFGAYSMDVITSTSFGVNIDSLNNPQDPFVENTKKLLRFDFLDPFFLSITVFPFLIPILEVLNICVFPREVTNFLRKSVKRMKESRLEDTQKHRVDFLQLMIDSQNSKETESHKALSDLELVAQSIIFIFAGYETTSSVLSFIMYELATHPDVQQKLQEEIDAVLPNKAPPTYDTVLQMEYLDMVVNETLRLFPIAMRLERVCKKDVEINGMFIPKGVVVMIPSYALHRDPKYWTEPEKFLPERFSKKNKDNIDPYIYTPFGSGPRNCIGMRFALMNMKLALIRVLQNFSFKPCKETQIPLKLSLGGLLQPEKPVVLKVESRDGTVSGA

Structure (SMILES) | IC50 [3] [µM] | Time (Rattus norvegicus [4]) [min] | IC50 (Cytochrome P450 2C19) [µM] | Activity (Canis familiaris) | other results
OC1c2ccccc2-c2ccccc21 | 9 | 163 |  |  | Tmax (Brain [1]): 48 min; Tmax (Plasma [2]): 120 min; AUCt (Brain [5]): 11639 ng·h/g; Cmax (Brain [6]): 4384 ng/g; AUCt (Plasma [7]): 1081 ng·h/g; Cmax (Plasma [8]): 263 ng/g
O=C1c2ccccc2-c2ccccc21 |  |  |  |  | Cmax (Plasma [9]): 255 ng/g; Tmax (Brain [10]): 48 min; AUCt (Brain [11]): 2349 ng·h/g; Tmax (Plasma [12]): 72 min; Cmax (Brain [13]): 971 ng/g; AUCt (Plasma [14]): 939 ng·h/g
C[C@H](NC(=O)C[S+]([O-])C1c2ccccc2-c2ccccc21)C(N)=O (mixture of isomers) | > 100 | 151 | > 100 | inactive | 
NC(=O)[C@H](CO)NC(=O)C[S+]([O-])C1c2ccccc2-c2ccccc21 (mixture of isomers) | > 100 | 136 | > 100 | inactive | 
NC(=O)[C@@H]1CCCN1C(=O)C[S+]([O-])C1c2ccccc2-c2ccccc21 (mixture of isomers) | > 100 | 169 | > 100 | inactive | 
NC(=O)C[S+]([O-])C1c2ccccc2-c2ccccc21 (racemic) | > 100 | 116 | > 100 | inactive | 
CC1([S+]([O-])CC(N)=O)c2ccccc2-c2ccccc21 (racemic) | > 100 | 71 |  |  | inhibition at 10 µM (CYP2C19): 26%
CNC(=O)C[S+]([O-])C1c2ccccc2-c2ccccc21 (racemic) | > 100 | 83 |  | inactive | inhibition at 10 µM (CYP2C19): 48%
O=C(C[S+]([O-])C1c2ccccc2-c2ccccc21)NCCO (racemic) | > 100 | 167 | > 100 | inactive | 
CCN(CC)C(=O)C[S+]([O-])C1c2ccccc2-c2ccccc21 (racemic) | > 100 | 99 | > 100 | inactive | 
O=C(C[S+]([O-])C1c2ccccc2-c2ccccc21)N1CCOCC1 (racemic) | > 100 |  |  | inactive | inhibition at 10 µM (CYP2C19): 30%; Time (Rattus norvegicus [15]): 158 min
O=C(C[S+]([O-])C1c2ccccc2-c2ccccc21)N1CCNCC1 (racemic) | > 100 |  | > 100 | inactive | Time (Rattus norvegicus [15]): 119 min
CC(=O)N1CCN(C(=O)C[S+]([O-])C2c3ccccc3-c3ccccc32)CC1 (racemic) | > 100 |  | > 100 | inactive | Cmax [16]: 416 ng/g; Cmax [17]: 6290 ng/g; AUCt (Brain [18]): 295 ng·h/g; Tmax [19]: 48 min; Tmax [20]: 48 min; Time (Rattus norvegicus [15]): 146 min; AUCt (Plasma [21]): 7501 ng·h/g
NC(=O)CNC(=O)C[S+]([O-])C1c2ccccc2-c2ccccc21 (racemic) | > 100 | 140 | > 100 | inactive | 
NC(=O)C[S+]([O-])C(c1ccccc1)c1ccccc1 (racemic) [MODAFINIL] |  | 117 |  | inactive | inhibition (INH) (Cytochrome P450 3A4): Not Active; concentration (Plasma [22]): > 30 µM; inhibition (INH) (Cytochrome P450 2D6): Not Active
